Molecules are shown by their SMILES.

The subject of series [1] is Candida albicans. The series can be described thus: Ratio of IC50 for inhibition of RNA biosynthesis in Candida albicans WTBF-50 by [3H]-uridine incorporation assay to IC50 for inhibition of DNA and RNA biosynthesis in Candida albicans WTBF-50 by [3H]-adenine incorporation assay. Type of series: functional. In short, it runs like this:
(§1)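 The ratio was formed from IC50 values of the 3H-precursor incorporation assay: C. albicans at OD600 of about 1 in RPMI, serial compound dilutions, 10 μCi/ml final label, 90 min at 37 °C. TCA precipitate was scintillation-counted, triplicates were run, and IC50 came from a four-parameter fit.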

The next series relates to Cryptococcus neoformans. The series can be described thus: Antifungal activity against Cryptococcus neoformans Cn18 (Serotype C) WTBF-106 by microbroth dilution method. It counts as functional. The method in brief:
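Microbroth dilution per the CLSI protocol, run in Sabouraud Dextrose Broth in place of RPMI. MIC values are geometric means of three independent assays.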

The subject of series [2] is Candida albicans. The experiment in a line: Fungicidal activity against Candida albicans WTBF-50 assessed as decrease in number of viable cells measured within 4 to 24 hrs. It counts as functional, organism-based. The method in brief:
(§2)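 C. albicans was grown in RPMI at 37 °C to OD600 of about 1. […] Samples taken at intervals were serially diluted and plated on Sabouraud agar, and cfu/ml was counted.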

For a further series, the system named is Pichia kudriavzevii. The series can be described thus: Antifungal activity against Candida krusei WTBF-51 by microbroth dilution method. Type of series: functional.
Series [3] has as its system Candida albicans. The experiment in a line: Fungicidal activity against Candida albicans WTBF-50 assessed as inhibition of DNA and RNA biosynthesis after 90 mins by [3H]-adenine incorporation assay. Type of series: functional, organism-based. In short, it runs like this:
(§3)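 C. albicans was grown in RPMI at 37 °C to OD600 of about 1, then mixed with 2-fold serial dilutions of compound and one 3H precursor at 10 μCi/ml final. Incubation ran 90 min at 37 °C, about one doubling. TCA precipitate was filter-collected and scintillation-counted. Each concentration was tested in triplicate. Incorporation relative to untreated control was fitted with a four-parameter curve to give the IC50.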

In series [4] the test system is Candida albicans. The series can be described thus: Fungicidal activity against Candida albicans WTBF-50 assessed as inhibition of RNA biosynthesis after 90 mins by [3H]-uridine incorporation assay. Type of series: functional, organism-based. In short, it runs like this:
as §3

The subject of series [5] is Candida albicans. The experiment in a line: Fungicidal activity against Candida albicans WTBF-50 assessed as inhibition of lipid biosynthesis after 90 mins by [3H]-acetate incorporation assay. Type of series: functional, organism-based. The method in brief:
as §3

In series [6] the test system is Candida albicans. The series can be described thus: Fungicidal activity against Candida albicans WTBF-50 assessed as log10 reduction in CFU/ml at 4 x MIC measured within 4 hrs. Type of series: functional. The method in brief:
as §2

Another series relates to HeLa. The experiment in a line: Cytotoxicity against human HeLa cells assessed as cell viability after 72 hrs by MTS assay. It counts as cell-based.
The subject of series [7] is Candida albicans. The series can be described thus: Antifungal activity against Candida albicans WTBF-50 by microbroth dilution method. Type of series: functional. The method in brief:
(§4)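 CLSI microbroth dilution in RPMI 1640 with L-glutamine. MIC values are geometric means of three independent assays.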

In series [8] the test system is Candida albicans. The experiment in a line: Fungicidal activity against Candida albicans WTBF-50 assessed as inhibition of cell wall biosynthesis after 90 mins by [3H]-glucosamine incorporation assay. It counts as functional, organism-based. The method in brief: as §3
The nature of series [9]: Metabolic stability in liver microsomes (unknown origin). Type of series: ADME.
Series [10] has as its system Candida albicans. The series can be described thus: Fungicidal activity against Candida albicans WTBF-50 assessed as inhibition of protein biosynthesis after 90 mins by [3H]-leucine incorporation assay. It counts as functional, organism-based. In short, it runs like this: as §3
For series [11], the system named is Candida albicans. The experiment in a line: Fungicidal activity against Candida albicans WTBF-50 assessed as log10 reduction in CFU/ml at 1 x MIC measured within 4 hrs. It counts as functional. The method in brief: as §2
The next series deals with Nakaseomyces glabratus. The series can be described thus: Antifungal activity against Candida glabrata ATCC 90030 WTBF-86 by microbroth dilution method. Type of series: functional. The method in brief:
as §4

The test system of series [12] is Candida albicans. The experiment in a line: Ratio of IC50 for inhibition of cell wall biosynthesis in Candida albicans WTBF-50 by [3H]-glucosamine incorporation assay to IC50 for inhibition of DNA and RNA biosynthesis in Candida albicans WTBF-50 by [3H]-adenine incorporation assay. It counts as functional. The method in brief:
as §1

For a further series, the system named is Candida parapsilosis. The series can be described thus: Antifungal activity against Candida parapsilosis ATCC 90018 WTBF-88 by microbroth dilution method. The conditions noted are these: Lodderomyces parapsilosis. Type of series: functional. In short, it runs like this:
as §4

The test system of series [13] is Candida albicans. The series can be described thus: Fungicidal activity against Candida albicans WTBF-50 assessed as log10 reduction in CFU/ml at 2 x MIC measured within 24 hrs. Type of series: functional. The method in brief: as §2
Series [14] concerns Candida albicans. The experiment in a line: Fungicidal activity against Candida albicans WTBF-50 assessed as log10 reduction in CFU/ml at 1 x MIC measured within 24 hrs. Type of series: functional. In short, it runs like this:
as §2

`O=C(O)C(F)(F)F.c1cc2cc(-c3ccc(-c4cc5ccc(C6=NCCCN6)cc5[nH]4)cc3)[nH]c2cc1C1=NCCCN1`: the “Ratio IC50” value with Candida albicans [1] worked out at 30; with Candida albicans [12] it was 59. In addition, the minimum inhibitory concentration (MIC) against Cryptococcus neoformans stood at 0.08 µg/mL; against Pichia kudriavzevii, 0.13 µg/mL; against Candida albicans [7], 0.25 µg/mL; against Nakaseomyces glabratus, 0.06 µg/mL; in the series with Candida parapsilosis, 0.1 µg/mL. Moreover, the results for the Activity result in the series with Candida albicans [2], in the series on Candida albicans [6] and in the series with Candida albicans [11] were “Dose-dependent effect”, greater than 3 log10CFU/ml and 3 log10CFU/ml, respectively. Moreover, the IC50 in the series on Candida albicans [3] is 0.01 µg/mL; in the series on Candida albicans [4], 0.32 µg/mL; in the series on Candida albicans [5], no less than 2 µg/mL; in the series on Candida albicans [8], 0.59 µg/mL; with Candida albicans [10], 0.59 µg/mL. Besides, the CC50 with HeLa was 4 µg/mL. Further, in [9], the Stability entry is “Stable”.
As to `CC(=O)O.c1cc2cc(-c3ccc(-c4c[nH]c5cc(C6=NCCCN6)ccc45)cc3)[nH]c2cc1C1=NCCCN1`, the “Ratio IC50” value was determined as 30 in the series with Candida albicans [1] and 43.5 in the series with Candida albicans [12]. The MIC against Cryptococcus neoformans was 0.98 µg/mL; in the series with Pichia kudriavzevii it was 0.25 µg/mL; against Candida albicans [7], 0.25 µg/mL; with Nakaseomyces glabratus it was 0.06 µg/mL; against Candida parapsilosis, 0.16 µg/mL. Also, the Activity entry was “Dose-dependent effect” in the series with Candida albicans [2], 4 log10CFU/ml in the series on Candida albicans [13], greater than 3 log10CFU/ml in the series on Candida albicans [6] and 1 log10CFU/ml with Candida albicans [14]. Also, the IC50 in the series with Candida albicans [3] was 0.02 µg/mL; in the series with Candida albicans [4], 0.56 µg/mL; with Candida albicans [5], no less than 2 µg/mL; in the series with Candida albicans [8], 0.87 µg/mL; with Candida albicans [10], 0.86 µg/mL. Also, the CC50 with HeLa turned out to be 2.4 µg/mL. In series [9], the Stability entry was “Stable”.

Source of the values: ChEMBL document CHEMBL3600321, “Synthesis and antifungal evaluation of head-to-head and head-to-tail bisamidine compounds” (Bioorg Med Chem, 2015).
